Experimental findings from the array DNA melting data of Ke et al. (doi:10.1101/2024.01.08.574731) are described below.

Series [1] can be described thus: melting temperature; fluorescence melt of hairpins on a sequencing array, two-state fit, raised by 9.35 °C to match UV melts. The settings on record: sodium 0.088 M. The procedure, abridged: (§1)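 Bootstrapped two-state fits yielded melting temperature and folding enthalpy for library hairpins. Cy3 fluorescence, with annealed Cy3 and quencher oligos, was imaged on a sequenced MiSeq flow cell in 50 mM Na-HEPES pH 8.0, 25 mM NaCl in 2.5 °C steps up to 60 °C, and normalised to pre-quench Cy3 and to control constructs. Four replicates were combined by inverse variance, and fitted temperatures were raised by 9.35 °C to match UV melts.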

Series [2] is described as follows: folding enthalpy; higher = less favourable; fluorescence melt of hairpins on a sequencing array, two-state fit. The note with it: sodium 0.088 M. The procedure, abridged:
as §1

As to GGTCTGGAAACAGACC ((((((....)))))), in series [1], the Tm is 63.9 °C. In addition, in series [2], the folding enthalpy is -38 kcal/mol.

As to GGTCTGGGAAACCAAACC (((.(((....))).))), the Tm in series [1] was determined as 35.1 °C. Further, the folding enthalpy in series [2] is -29.9 kcal/mol.

Take GGTCTGGGAAACCAGATC (.(((((....))))).): the Tm in series [1] was found to be 49.4 °C. Further, the folding enthalpy in series [2] is -25.8 kcal/mol.

Turning to GGTCTGGGAAACCGGACC ((((.((....)).)))), in series [1], the Tm turned out to be 58.6 °C. Also, in series [2], the folding enthalpy was -46.1 kcal/mol.

For GGTCTGTCGAAAGACACC (((..(((....)))))), the Tm in series [1] came to 30.5 °C. The folding enthalpy in series [2] was -11.4 kcal/mol.

In the case of GGTCTTCGAAAGAAACC (((.(((....)))))), in series [1], the Tm worked out at 32.9 °C. For the same sequence, the folding enthalpy in series [2] is -18.4 kcal/mol.

For GGTGAACGAAAGTTACC (((.(((....)))))), the Tm in series [1] was found to be 40.6 °C. Moreover, in series [2], the folding enthalpy is -23.4 kcal/mol.

For GGTGAAGAAATTCACC ((((((....)))))), in series [1], the Tm was found to be 52.6 °C. For the same sequence, the folding enthalpy in series [2] is -32.5 kcal/mol.

Turning to GGTGACACGAAAGTGACC (((..(((....)))))), in series [1], the Tm stood at 38.1 °C. The folding enthalpy in series [2] is -15.8 kcal/mol.

Turning to GGTGACCGAAAGGTACC (((.(((....)))))), the Tm in series [1] came out at 49 °C. Also, the folding enthalpy in series [2] was -21.8 kcal/mol.

For GGTGACGAAAGTCAAACC ((((((....)))..))), the Tm in series [1] was found to be 46.3 °C. Besides, the folding enthalpy in series [2] is -17.4 kcal/mol.

Turning to GGTGACGAAAGTCCACC ((((((....))).))), the Tm in series [1] was 50.8 °C. For the same sequence, the folding enthalpy in series [2] is -25.9 kcal/mol.

Consider GGTGACGAAAGTCCCACC ((((((....)))..))), for which the Tm in series [1] stood at 43.4 °C. For the same sequence, the folding enthalpy in series [2] was -12.9 kcal/mol.

On to GGTGACGAAAGTCGCACC ((((((....)))..))), for which the Tm in series [1] was determined as 45.6 °C. In addition, in series [2], the folding enthalpy was -13.9 kcal/mol.

As for GGTGACGGAAACATCACC (((((.(....).))))), in series [1], the Tm is 43.7 °C. Besides, the folding enthalpy in series [2] is -33.1 kcal/mol.

For GGTGACGGAAACGTCGTC (..((((....))))..), in series [1], the Tm was found to be 42 °C. In series [2], the folding enthalpy was -13.9 kcal/mol.

With GGTGATCGAAAGATGACC (((.(((....))).))), the Tm in series [1] was determined as 47.9 °C. Moreover, the folding enthalpy in series [2] is -33.4 kcal/mol.

On to GGTGCAACGAAAGTTACC (((..(((....)))))), for which the Tm in series [1] was determined as 27.7 °C. The folding enthalpy in series [2] is -13.1 kcal/mol.

For GGTGCACCGAAAGGTACC (((..(((....)))))), in series [1], the Tm was 37.6 °C. Also, the folding enthalpy in series [2] was -11.6 kcal/mol.

Turning to GGTGCACGAAAGTGACC (((.(((....)))))), the Tm in series [1] stood at 49 °C. The folding enthalpy in series [2] was -17.4 kcal/mol.

Turning to GGTGCACGAAAGTGTACC (((.(((....))).))), in series [1], the Tm worked out at 64.5 °C. For the same sequence, in series [2], the folding enthalpy is -38 kcal/mol.

Consider GGTGCAGAAATGCACC ((((((....)))))), for which, in series [1], the Tm was 68 °C. Besides, the folding enthalpy in series [2] is -25.9 kcal/mol.

In the case of GGTGCAGGAAACTGCGCC ((.((((....)))).)), in series [1], the Tm was 65.3 °C. The folding enthalpy in series [2] is -34.3 kcal/mol.

As to GGTGCAGGAAACTGTGCC ((..(((....)))..)), in series [1], the Tm came to 48.5 °C. Also, the folding enthalpy in series [2] is -26.1 kcal/mol.

For GGTGCCCGAAAGGGTACC (((.(((....))).))), in series [1], the Tm is 68.2 °C. Besides, the folding enthalpy in series [2] is -33.4 kcal/mol.

Regarding GGTGCCGAAAGGCAACC ((((((....))).))), in series [1], the Tm came out at 66.1 °C. Moreover, the folding enthalpy in series [2] is -19.6 kcal/mol.

Regarding GGTGCCGAAAGGCCAACC ((((((....)))..))), the Tm in series [1] worked out at 44.1 °C. Also, the folding enthalpy in series [2] is -12.7 kcal/mol.

On to GGTGCCGAAAGGCGAACC ((((((....)))..))), for which the Tm in series [1] was 46.9 °C. For the same sequence, the folding enthalpy in series [2] is -15 kcal/mol.

As for GGTGCCGAAAGGCGCACC ((((((....)))..))), the Tm in series [1] worked out at 53.2 °C. The folding enthalpy in series [2] was -11 kcal/mol.

Turning to GGTGCCGAAAGGCGGACC ((((((....)))..))), the Tm in series [1] was 45.7 °C. For the same sequence, the folding enthalpy in series [2] is -13.9 kcal/mol.

Turning to GGTGCCGAAAGGCTAACC ((((((....)))..))), in series [1], the Tm amounted to 50.7 °C. The folding enthalpy in series [2] was -15.3 kcal/mol.

Consider GGTGCCGAAAGGCTACC ((((((....))).))), for which the Tm in series [1] came to 57.8 °C. Further, the folding enthalpy in series [2] was -17.2 kcal/mol.

In the case of GGTGCCGCGAAAGCGACC (((..(((....)))))), the Tm in series [1] is 45.6 °C. Besides, in series [2], the folding enthalpy was -9.79 kcal/mol.

For the sequence GGTGCCGGAAACAGCACC (((((.(....).))))), in series [1], the Tm was found to be 53.5 °C. The folding enthalpy in series [2] was -46.2 kcal/mol.

For GGTGCCGGAAACGGCATC (.(((((....))))).), the Tm in series [1] worked out at 62.4 °C. For the same sequence, the folding enthalpy in series [2] was -15.1 kcal/mol.

As for GGTGCGCCGAAAGGCACC (((..(((....)))))), in series [1], the Tm was determined as 51.6 °C. The folding enthalpy in series [2] was -13.2 kcal/mol.
